These results are taken from paper PMC8387982 (ACS Omega, 2021).

Data set [1] can be described thus: Circular dichroism, α-helical content. It counts as physicochemical. Put shortly: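 CD spectra recorded at 25 °C in a 1.0 mm quartz cell over 190–260 nm (50 nm/min, 1 nm bandwidth, 1 s response). Test compound at 50 μM final in deionized water or 50% TFE. Observed ellipticity corrected for buffer and converted to mean residue ellipticity using peptide concentration, path length and residue number.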
Background: Circular dichroism is widely used to follow secondary structure.

The test system of data set [2] is bacteria (S. aureus, B. subtilis, E. coli, P. aeruginosa, K. pneumoniae). The experiment in a line: Geometric mean of the peptide MICs. It is filed as cell-based. The conditions noted are these: over the five bacterial strains. Put shortly:
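Broth microdilution: single colony grown in MHB at 37 °C for 16–24 h. Log-phase culture diluted to 1×10^6 CFU/mL and mixed with equal volumes of serially diluted test compound. […] At least three independent experiments, each with three technical replicates. Geometric mean of MICs across strains computed.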

The subject of data set [3] is human glomerular mesangial cell (GMC) line. Nature of the data set: MTT cytotoxicity assay. It is filed as cell-based. Conditions: read-out: IC50 for GMC, 12 h, peptides 1-256 μM. Put shortly: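 MTT assay: human GMC cells seeded at 1.0×10^4 cells/well and exposed to test compound (1–256 μM) for 12 h at 37 °C, 5% CO2. Then 0.5 mg/mL MTT added for 4 h at 37 °C; formazan dissolved in DMSO and read at 570 nm. At least three independent experiments, each with three technical replicates.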

A further data set relates to human erythrocytes. The experiment in a line: Hemolytic assay. It is filed as cell-based. Conditions: concentration causing 10% hemolysis of erythrocytes; 1 h, 37 °C.
Another data set concerns E. coli ATCC 25922. Nature of the data set: Checkerboard FIC with conventional antibiotics. It counts as cell-based, Escherichia coli. Put shortly:
(§1)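 Checkerboard assay: test compound and antibiotic mixed at 2× their MICs, then 2-fold serial dilutions made in MHB. Equal volume of bacteria (1×10^6 CFU/mL) added and incubated 18–24 h at 37 °C. Growth read as in the MIC assay. FIC = (MIC peptide in combination/MIC peptide alone) + (MIC antibiotic in combination/MIC antibiotic alone). Interpretation: ≤0.5 synergy; 0.5–1 additive; 1.0–<4.0 indifference; ≥4 antagonism.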

Another data set deals with P. aeruginosa ATCC 27853. The experiment in a line: Checkerboard FIC with conventional antibiotics. The conditions noted are these: in combination with rifampicin. It is filed as cell-based, Pseudomonas aeruginosa. Put shortly: as §1
Data set [4] concerns K. pneumoniae ATCC 700603. The experiment in a line: Checkerboard FIC with conventional antibiotics. It counts as cell-based, Klebsiella pneumoniae. Put shortly: as §1

What is called IC50 is the concentration that inhibits the measured activity by half. Consider H-GLLKRIKTLL-NH2 [Anoplin], for which the “α-helix in 50% TFE” value in data set [1] (CD, 50 μM peptide, 50% TFE, 25 °C) came out at 82.64%. In data set [1] (CD, 50 μM peptide, deionized water, 25 °C), this substance had a α-helix in water of 14.03%. Further, in data set [1] (water environment, result in words), the “α-helical structure in water (CD)” value is recorded as “did not show a α-helical structure”. Further, in data set [2], the “GM (geometric mean of the peptide MICs)” value worked out at 48.50 µM. Also, the half-maximal inhibitory concentration (IC50) in data set [3] was over 256 µM. Besides, in the data set on human erythrocytes, the “MHC (minimum hemolytic concentration)” value was over 256 µM.

Regarding polymyxin B, the FIC in the data set with E. coli ATCC 25922 (in combination with gentamicin) turned out to be 0.3125; in the data set with E. coli ATCC 25922 (in combination with rifampicin), 0.125; in the data set with P. aeruginosa ATCC 27853 it was 0.3125; in data set [4] (in combination with gentamicin) it was 0.5; in data set [4] (in combination with rifampicin), 0.3125.
